Measurements: ChEMBL document CHEMBL4261626, “Design, synthesis, and effects of novel phenylpyrimidines as glucagon receptor antagonists” (Bioorg Med Chem, 2018)
Activity calls are given as the source filed them. No cut-off for these calls is given here.

Key:
Glucagon receptor [1] = biological target: T1, Glucagon receptor (Homo sapiens, UniProt P47871); assay: Antagonist activity at human glucagon receptor expressed in CHO-K1 GCGR Gs cells assessed as inhibition of glucagon-induced cAMP accumulation at 10 uM pre-incubated for 10 mins before glucagon and forskolin addition and further incubated for 30 mins by luminescence-based assay; format: functional, cell-based; details: in the assay text read “pre-incubated for 15 mins” for “pre-incubated for 10 mins”
In short: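 CHO-K1 GCGR Gs cells were seeded at 1×10^4/well. The next day they were pre-treated with compound at 10 μM in PBS for 15 min at 37 °C, 5% CO₂. Then 0.1 nM glucagon plus 10 μM forskolin was added for a further 30 min. cAMP was read by HitHunter enzyme-complementation luminescence. Three independent experiments.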

[2] = (§1) Cytotoxicity against C57BL/6N mouse primary hepatocytes assessed as cell viability at 20 uM after 24 hrs by CCK8 assay; format: cell-based, Hepatocyte; details: C57BL/6N, primary hepatocytes, read-out: Activity
In short: (§2)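 Hepatocytes were isolated by portal-vein perfusion and Percoll gradient from 10-week male C57BL/6N mice. Cells were seeded at 1×10^4/well and exposed to 20 μM compound in cell plating reagent for 24 h. CCK-8 was then added for 2 h at 37 °C and absorbance read at 450 nm. Three independent experiments, each in triplicate.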

Hepatocyte [3] = assay: as §1; format: cell-based; details: hepatocytes, 24 h, 20 µM; in short: as §2
Hepatocyte [4] = assay: Inhibition of glucagon-induced glucose production in C57BL/6N mouse primary hepatocytes grown under gluconeogenic medium at 20 uM after 3 hrs by glucose assay reagent-based glucose oxidase method; format: functional, cell-based
In short: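 Mouse primary hepatocytes in glucose-free DMEM were given 20 μM compound for 3 h with 10 nM glucagon, 2 mM sodium pyruvate and 20 mM sodium lactate. Medium glucose was measured by glucose assay kit 30 min after glucagon. Three independent experiments.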

Glucagon receptor [5] = biological target: T1, Glucagon receptor; assay: Antagonist activity at human glucagon receptor expressed in CHO-K1 GCGR Gs cells assessed as inhibition of glucagon-induced cAMP accumulation pre-incubated for 10 mins before glucagon and forskolin addition and further incubated for 30 mins by luminescence-based assay; format: functional, cell-based; details: in the assay text read “pre-incubated for 15 mins” for “pre-incubated for 10 mins”
In short: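 Glucagon-receptor CHO-K1 GCGR Gs cells (1×10^4/well, plated the day before) were exposed to compound at 0.0001–100 μM in PBS for 15 min at 37 °C. Cells were then stimulated with 0.1 nM glucagon and 10 μM forskolin for 30 min. cAMP was measured by HitHunter luminescence. IC50 was fitted from three independent determinations.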

Hepatocyte [6] = assay: Inhibition of glucagon-induced glucose production in C57BL/6N mouse primary hepatocytes grown under gluconeogenic medium at 20 uM after 30 mins by glucose assay reagent-based glucose oxidase method; format: functional; details: 0.5 h
In short: (§3)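 Primary mouse hepatocytes were plated at 2.5×10^5/well. After 24 h they were washed and held 3 h in glucose-free DMEM. Compound (20 μM screen, or 1–100 μM series) was then added with 20 mM sodium lactate, 2 mM sodium pyruvate and 10 nM glucagon. Medium glucose was assayed by kit after 30 min and normalized to cellular protein. Five independent experiments, each in triplicate.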

Mus musculus [7] = assay: Antihyperglycemic activity in db/db mouse assessed pretreated at 50 mg/kg, po administered via intubation once per day for 4 weeks followed by fasting for 5 hrs before second administration at 50 mg/kg via oral gavage and subsequent glucagon challenge after 1 hr and measured durimng 15 to 60 mins post glucagon injection; format: functional, organism-based
In short: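 Diabetic db/db mice were dosed orally at 50 mg/kg daily for 4 weeks (vehicle 9% cremophore/10% DMSO in sterile water). They were then fasted 5 h and re-dosed 50 mg/kg by gavage. After 1 h they received glucagon 15 μg/kg i.p. Blood glucose was measured at 15, 30, 45 and 60 min. n=4–6/group.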

Mus musculus [8] = assay: Antihyperglycemic activity in db/db mouse assessed as reduction in blood glucose level at 50 mg/kg, po administered once per day for 4 weeks and measured after 12 hrs fasting; format: functional, organism-based
In short: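 Male db/db mice were obtained at 6 weeks; only animals with blood glucose over 400 mg/dL were used. They were dosed 50 mg/kg by oral intubation once daily for 4 weeks, in 9% cremophore with 10% DMSO in sterile water. Fasting blood glucose was read by glucometer after a 12 h fast at week 4. n=7/group.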

Hepatocyte [9] = assay: Inhibition of glucagon-induced glucose production in C57BL/6N mouse primary hepatocytes grown under gluconeogenic medium after 30 mins by glucose assay reagent-based glucose oxidase method; format: functional, cell-based; in short: as §3
Hepatocyte [10] = assay: Inhibition of glucagon-induced glucose production in C57BL/6N mouse primary hepatocytes grown under gluconeogenic medium at 10 uM after 30 mins by glucose assay reagent-based glucose oxidase method; format: functional, cell-based; in short: as §3

T1 sequence (P47871 whole entry): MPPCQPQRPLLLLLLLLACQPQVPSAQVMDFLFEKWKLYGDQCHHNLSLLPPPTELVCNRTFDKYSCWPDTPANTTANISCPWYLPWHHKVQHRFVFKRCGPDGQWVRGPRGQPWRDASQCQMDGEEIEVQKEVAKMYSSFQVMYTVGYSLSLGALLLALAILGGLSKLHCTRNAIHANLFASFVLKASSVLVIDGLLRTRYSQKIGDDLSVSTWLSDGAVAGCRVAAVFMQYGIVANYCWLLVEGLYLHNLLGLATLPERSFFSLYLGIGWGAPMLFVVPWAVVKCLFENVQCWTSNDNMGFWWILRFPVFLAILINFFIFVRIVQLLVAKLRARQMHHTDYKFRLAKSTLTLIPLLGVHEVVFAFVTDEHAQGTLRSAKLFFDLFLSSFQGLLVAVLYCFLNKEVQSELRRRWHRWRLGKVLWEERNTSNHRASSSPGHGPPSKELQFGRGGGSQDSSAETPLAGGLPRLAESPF

Structure (SMILES) | inhibition (Glucagon receptor [1]) | viability at 24 h, 20 µM [2] | IC50 (Glucagon receptor [5]) | inhibition at 20 µM (Hepatocyte [6]) | further results
CCCCC(Oc1ncc(-c2ccc(C(F)(F)F)cc2F)cn1)c1ccc(C(=O)NCCC(=O)O)cc1 (configuration not stated) | > 60% | > 80% | – | – | –
CCCC[C@@H](Oc1ncc(-c2ccc(C(C)(C)C)cc2)cn1)c1ccc(C(=O)NCCC(=O)O)cc1 | – | – | – | – | Activity (Hepatocyte [3]): Toxic; inhibition (Hepatocyte [4]): inactive
CCCCC(Oc1ncc(-c2ccc(Cl)cc2)cn1)c1ccc(C(=O)NCCC(=O)O)cc1 (configuration not stated) | > 60% | > 80% | – | – | –
CCCCC(Oc1ncc(-c2ccc(CC)cc2)cn1)c1ccc(C(=O)NCCC(=O)O)cc1 (configuration not stated) | > 60% | > 80% | 17.7 µM | > 60% | –
CCCC[C@H](Oc1ncc(-c2ccccc2)cn1)c1ccc(C(=O)NCCC(=O)O)cc1 | – | – | 8.5 µM | – | Activity (Mus musculus [7]): Active; Activity (Hepatocyte [3]): Toxic; inhibition (Hepatocyte [4]): Active; Activity (Mus musculus [8]): Active
CCCCC(Oc1ncc(-c2ccc(C(C)(C)C)cc2)cn1)c1ccc(C(=O)NCCC(=O)O)cc1 (configuration not stated) | > 60% | > 80% | 6 µM | > 60% | inhibition (Hepatocyte [9]): Dose-dependent effect; inhibition (Hepatocyte [10]): Active
CCCC[C@H](Oc1ncc(-c2ccc(C(C)(C)C)cc2)cn1)c1ccc(C(=O)NCCC(=O)O)cc1 | – | – | – | – | Activity (Hepatocyte [3]): Toxic; inhibition (Hepatocyte [4]): inactive
CCCCC(Oc1ncc(-c2cccc(Cl)c2)cn1)c1ccc(C(=O)NCCC(=O)O)cc1 (configuration not stated) | > 60% | > 80% | – | – | –
CCCCC(Oc1ncc(-c2ccc(C(F)(F)F)cc2)cn1)c1ccc(C(=O)NCCC(=O)O)cc1 (configuration not stated) | > 60% | > 80% | – | – | –
CCCCC(Oc1ncc(-c2ccccc2Cl)cn1)c1ccc(C(=O)NCCC(=O)O)cc1 (configuration not stated) | > 60% | > 80% | – | – | –
Cc1cc(O[C@@H](CCC(F)(F)F)c2ccc(C(=O)NCCC(=O)O)cc2)cc(C)c1-c1ccc(C(C)(C)C)cc1 | – | – | – | – | Activity (Mus musculus [8]): inactive
CCCCC(Oc1ncc(-c2ccccc2)cn1)c1ccc(C(=O)NCCC(=O)O)cc1 (configuration not stated) | > 60% | > 80% | 4.1 µM | > 60% | inhibition (Hepatocyte [9]): Dose-dependent effect; inhibition (Hepatocyte [10]): Active
CCCC[C@@H](Oc1ncc(-c2ccccc2)cn1)c1ccc(C(=O)NCCC(=O)O)cc1 | – | – | 9.3 µM | – | Activity (Mus musculus [7]): Active; Activity (Hepatocyte [3]): Non-Toxic; inhibition (Hepatocyte [4]): Active; Activity (Mus musculus [8]): Active
CCCCC(Oc1ncc(-c2ccc(Oc3ccccc3)cc2)cn1)c1ccc(C(=O)NCCC(=O)O)cc1 (configuration not stated) | > 60% | > 80% | 8.2 µM | > 60% | –
CCCCC(Oc1ncc(-c2cc(Cl)cc(Cl)c2)cn1)c1ccc(C(=O)NCCC(=O)O)cc1 (configuration not stated) | > 60% | > 80% | 6.9 µM | > 60% | inhibition (Hepatocyte [9]): Dose-dependent effect
CCC(CC)C(=O)Nc1sc2c(c1C#N)CCC(C(C)(C)CC)C2 (configuration not stated) | > 60% | > 80% | – | – | –
